ANO1 activ – activators or potentiators of mouse TMEM16A chloride channel; Q8BHY3; HEK293 TMEM16A/YFP-H148Q/I152L, iodide quench fluorescence; hits give low values; B-score at 10 µM; 0.3% of 340,000 active; AID 623877;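 active means fluorescence-ratio B-score plate-corrected deviation score at least 3 library SD below zero, with starting fluorescence score within 5 deviations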;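 further: channel opened by trigger with iodide after compound preincubation; score built on the fluorescence ratio of max minus min over baseline; more negative score means more quench and so TMEM16A activation or potentiation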
CHT allo act – allosterically activates the human high affinity choline transporter. Q9GZV3. CHT-expressing cells, membrane potential dye, choline EC20; hits give high values; LV-AA mutant CHT in HEK293 cells. B-score at 10 µM. 0.49% of 310,000 active. AID 488977;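 active means initial fluorescence not abnormally high and integrated response B-score, plate-corrected, over 3 SD above library mean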
Target sequence (Q9GZV3 whole entry, looked up): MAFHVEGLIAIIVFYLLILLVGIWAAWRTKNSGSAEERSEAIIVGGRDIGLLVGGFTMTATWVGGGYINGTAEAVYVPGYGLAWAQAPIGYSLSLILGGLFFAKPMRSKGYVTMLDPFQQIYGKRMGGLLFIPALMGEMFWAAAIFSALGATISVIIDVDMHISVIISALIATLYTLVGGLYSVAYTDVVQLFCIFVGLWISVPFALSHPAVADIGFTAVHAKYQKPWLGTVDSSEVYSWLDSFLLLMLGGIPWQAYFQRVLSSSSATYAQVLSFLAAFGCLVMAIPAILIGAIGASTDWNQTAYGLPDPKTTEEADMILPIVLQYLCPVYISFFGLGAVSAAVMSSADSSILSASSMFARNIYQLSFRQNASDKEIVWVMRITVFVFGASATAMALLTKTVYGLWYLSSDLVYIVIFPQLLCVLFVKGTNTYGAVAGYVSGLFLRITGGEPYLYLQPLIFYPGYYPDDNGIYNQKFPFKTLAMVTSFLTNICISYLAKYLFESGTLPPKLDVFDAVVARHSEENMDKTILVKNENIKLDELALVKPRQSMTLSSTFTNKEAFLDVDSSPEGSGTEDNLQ
IMP-1 inhibitor – blocks Pseudomonas aeruginosa IMP-1 metallo-beta-lactamase | purified IMP-1, nitrocefin hydrolysis, epi-absorbance fluorescence | inhibition, % at 5.6 µM | 0.45% of 290,000 active;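 active means inhibition above the mean plus 3 SD of all compounds in the same screening run, cut at about 4.5% in these data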;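 further: 0% = IMP-1 with DMSO and 100% = DMSO wells lacking enzyme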
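Material – recombinant IMP-1 enzyme, purified · Amount – IMP-1 0.2 nM before substrate addition · Medium – HEPES buffer pH 7.1 with ZnSO4 and Brij 35 · Timing – 25 °C, 15 min preincubation, 25 min reaction · Measured by – plate fluorescence quenching by hydrolysis product, ex 480/em 530 nm · Read-out – percent enzyme inhibition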
VIM-2 inhibitor – blocks Pseudomonas aeruginosa VIM-2 metallo-beta-lactamase; AID 1527; purified VIM-2, nitrocefin hydrolysis, epi-absorbance fluorescence; inhibition, % at 5.6 µM; 0.89% of 290,000 active;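 active means inhibition above the mean of all tested compounds plus 3 SD, cutoff set per screening run, cut at about 7.5% in these data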;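 further: red hydrolysis product quenches plate fluorescence so inhibitors raise well fluorescence; 0% = enzyme with DMSO and 100% = DMSO without enzyme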
ANO1 block – mouse TMEM16A channel inhibition, primary screen | Q8BHY3 | 1.2% of 310,000 active | normalized B-score (activity score, 25-100; higher = stronger inhibition) at 10 µM | HEK293 TMEM16A/YFP iodide influx fluorescence, ionomycin;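 active means ratio plate-corrected score three or more library SD toward inhibition, starting fluorescence score within five deviations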;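 further: score derived from kinetic fluorescence span divided by baseline fluorescence per well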
CHT block – human CHT choline transport inhibition. Q9GZV3. CHT-expressing cells, membrane potential dye, choline response; hits give low values. B-score at 10 µM. 0.86% of 310,000 active. AID 488975;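 active means B-score over 3 SD under the library average, and starting fluorescence ratio not unusually high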;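 further: choline stimulus applied at its EC90 after an EC20 pre-addition; B-score computed on integrated fluorescence ratio after choline addition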
TMEM16A reconf – reconfirmed blocker of mouse TMEM16A calcium-activated chloride channel. shares compounds with ANO1 block. HEK293 TMEM16A/YFP-H148Q, iodide quench fluorescence; ionomycin added to raise cell calcium. inhibition, % at 10 µM. 39% of 2,300 active. AID 652189;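 active means mean duplicate percent inhibition, scaled so buffer wells are 0 and the reference blocker 100, over three buffer SD above buffer mean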
TMEM16A Ca cntr – calcium mobilization counter-screen hit for TMEM16A inhibitor series; shares compounds with ANO1 block; TMEM16A/YFP HEK293, Fluo4 calcium mobilization; calcium response (% of ionomycin), % at 10 µM; 2% of 2,300 active; AID 652231;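 active means duplicate-averaged calcium signal over 20% of the ionomycin maximum, relative to buffer baseline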;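 further: each well's signal is peak minus trough fluorescence divided by its pre-addition baseline; 0% = buffer wells and 100% = ionomycin wells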
Parental YFP cnt – parental YFP-HEK293 iodide quench counter-screen activity. shares compounds with ANO1 block. ionomycin. YFP ratio F(max-min)/F0 at 10 µM. 2,300 tested, under 10 active. AID 652233;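 active means yellow fluorescent protein signal ratio exceeding the buffer control mean by over 5 SD of those controls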;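 further: ratio is mean of duplicate wells from kinetic YFP trace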
ClC-1 inh – selectivity of TMEM16A inhibitors: inhibition of rat ClC-1 chloride channel | shares compounds with ANO1 block | CHO ClC-1-YFP, iodide influx fluorescence quench; iodide control reads 0, buffer control 100 | ratio percent, % at 10 µM | 2,300 tested, under 10 active;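 active means duplicate-mean ratio percent above the mean of iodide-only control wells, which defines zero, plus 5 of their SD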;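 further: higher percent means stronger block of ClC-1 iodide influx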
* marks the source's active call; other numbers are inactive results. An excerpt weighted towards active compounds, which were near 3.4% of everything screened.

How did CC1CCN(c2ncnc3c2cnn3-c2ccccc2)CC1 do in these assays?
ANO1 activ: inactive; CHT allo act: inactive; IMP-1 inhibitor: 0.3; VIM-2 inhibitor: -1.1; ANO1 block: inactive; CHT block: inactive

How did O=C1CC(c2ccccc2)c2cccc(F)c21 (configuration not stated) do in these assays?
ANO1 activ: inactive; CHT allo act: inactive; IMP-1 inhibitor: -2.1; VIM-2 inhibitor: 0.2; ANO1 block: inactive; CHT block: inactive

Results for COC(=O)N(C)c1nc2ccccc2s1 ?
ANO1 activ: inactive; CHT allo act: inactive; IMP-1 inhibitor: -2.4; VIM-2 inhibitor: -3.1; ANO1 block: inactive; CHT block: inactive

What do the screens show for `Cc1cccc(C)c1OCc1cc(C(=O)N2CCC(c3ccncc3)CC2)no1`?
ANO1 activ: inactive; CHT allo act: inactive; IMP-1 inhibitor: -2.0; VIM-2 inhibitor: -0.5; ANO1 block: 25*; CHT block: inactive; TMEM16A reconf: 21.0%*; TMEM16A Ca cntr: inactive; Parental YFP cnt: -1.03; ClC-1 inh: -21.5

Results for COC(=O)CCN1CCC2CC1c1cc(Cl)ccc12 (configuration not stated) ?
ANO1 activ: inactive

Results for O=C(CCS(=O)(=O)c1ccccc1)N1CCN(c2cccc(C(F)(F)F)c2)CC1 ?
ANO1 activ: inactive; CHT allo act: inactive; IMP-1 inhibitor: -3.2; VIM-2 inhibitor: -0.5; ANO1 block: 25*; CHT block: inactive; TMEM16A reconf: inactive; TMEM16A Ca cntr: inactive; Parental YFP cnt: -1.05; ClC-1 inh: -15.0

How did COc1ccc(C2CC(=O)c3cnc(N4CCN(Cc5ccccc5)CC4)nc3C2)cc1 (configuration not stated) do in these assays?
ANO1 activ: inactive; CHT allo act: inactive; IMP-1 inhibitor: -3.5; VIM-2 inhibitor: -3.3; ANO1 block: 25*; CHT block: inactive; TMEM16A reconf: inactive; TMEM16A Ca cntr: inactive; Parental YFP cnt: -1.15; ClC-1 inh: -5.0

Results for COc1ccc(OC2CCN(S(=O)(=O)c3ccccc3)CC2)cc1 ?
ANO1 activ: inactive; CHT allo act: inactive; IMP-1 inhibitor: -0.3; VIM-2 inhibitor: -0.2; ANO1 block: inactive; CHT block: inactive

How did COCCCNC(=O)C(=O)Nc1cc2c3c(c1)CCN3C(=O)CC2 do in these assays?
ANO1 activ: inactive; CHT allo act: inactive; IMP-1 inhibitor: 0.8; VIM-2 inhibitor: -0.6; ANO1 block: inactive; CHT block: inactive

What do the screens show for `O=C(COC(=O)c1cccc(NC(=O)c2ccco2)c1)c1ccc(Br)cc1`?
ANO1 activ: inactive; CHT allo act: inactive; IMP-1 inhibitor: -2.8; VIM-2 inhibitor: -2.3; ANO1 block: 100*; CHT block: inactive; TMEM16A reconf: inactive; TMEM16A Ca cntr: inactive; Parental YFP cnt: -0.933; ClC-1 inh: -10.5

Results for Cc1ccc(C(=O)N2CCCC2)cc1S(=O)(=O)N1CCCCC1 ?
ANO1 activ: inactive; CHT allo act: inactive; IMP-1 inhibitor: -2.9; VIM-2 inhibitor: -0.9; ANO1 block: inactive; CHT block: inactive

Screening results (PubChem BioAssay)
